From the M2OR odorant receptor database

What was measured:
Details in all cases: stereoisomer not certain
[1] = target: T1, OR10G2 (Homo sapiens) (UniProt Q8NGC3)
T1 sequence (whole entry): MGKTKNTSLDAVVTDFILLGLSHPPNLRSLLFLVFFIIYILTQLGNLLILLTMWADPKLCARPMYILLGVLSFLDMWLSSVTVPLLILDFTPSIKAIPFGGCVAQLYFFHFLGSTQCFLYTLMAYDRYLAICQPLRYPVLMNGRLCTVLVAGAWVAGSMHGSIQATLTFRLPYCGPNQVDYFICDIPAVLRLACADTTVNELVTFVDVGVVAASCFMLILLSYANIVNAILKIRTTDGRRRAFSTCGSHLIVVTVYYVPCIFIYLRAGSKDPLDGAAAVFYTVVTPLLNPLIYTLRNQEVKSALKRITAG
Summary of the method: (§1)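 Transient luciferase assays in mammalian cell lines were common, though methods varied by source. The values come from published papers and their supplementary material, with extra details from the original authors when needed. Responsive refers to a measured signal the original authors judged statistically different from baseline, and non-responsive (inactive) to the remainder.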

[2] = target: T2, OR10G3 (Homo sapiens) (UniProt Q8NGC4)
T2 sequence (whole entry): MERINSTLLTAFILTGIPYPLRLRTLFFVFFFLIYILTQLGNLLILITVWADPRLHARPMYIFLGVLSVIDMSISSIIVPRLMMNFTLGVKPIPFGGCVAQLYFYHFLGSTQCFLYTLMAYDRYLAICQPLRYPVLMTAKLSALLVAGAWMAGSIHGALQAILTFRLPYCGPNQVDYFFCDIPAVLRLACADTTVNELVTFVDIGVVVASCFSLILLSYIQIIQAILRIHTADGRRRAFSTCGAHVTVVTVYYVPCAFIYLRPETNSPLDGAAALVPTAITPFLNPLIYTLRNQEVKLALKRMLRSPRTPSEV
Summary of the method: as §1

[3] = target: T3, OR10G4 (Homo sapiens) (UniProt Q8NGN3)
T3 sequence (whole entry): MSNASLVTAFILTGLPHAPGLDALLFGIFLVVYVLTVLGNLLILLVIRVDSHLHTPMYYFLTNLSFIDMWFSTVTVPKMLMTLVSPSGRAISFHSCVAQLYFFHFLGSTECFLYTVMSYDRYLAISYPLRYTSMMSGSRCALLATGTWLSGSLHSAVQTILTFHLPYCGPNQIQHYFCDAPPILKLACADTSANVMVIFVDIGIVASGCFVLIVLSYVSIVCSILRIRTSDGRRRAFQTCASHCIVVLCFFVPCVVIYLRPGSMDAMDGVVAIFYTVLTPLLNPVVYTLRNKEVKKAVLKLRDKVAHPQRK
Summary of the method: as §1

[4] = target: T4, OR10G6 (Homo sapiens) (UniProt Q8NH81)
T4 sequence (whole entry): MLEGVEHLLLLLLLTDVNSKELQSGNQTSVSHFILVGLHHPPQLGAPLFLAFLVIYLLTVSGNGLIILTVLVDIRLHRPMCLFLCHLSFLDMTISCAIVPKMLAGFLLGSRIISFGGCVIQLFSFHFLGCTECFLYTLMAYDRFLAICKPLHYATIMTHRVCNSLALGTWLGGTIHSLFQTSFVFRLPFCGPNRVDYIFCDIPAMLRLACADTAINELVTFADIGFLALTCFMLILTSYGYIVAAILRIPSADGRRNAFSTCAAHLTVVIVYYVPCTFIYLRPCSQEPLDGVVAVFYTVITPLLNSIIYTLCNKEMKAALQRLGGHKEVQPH
Summary of the method: as §1

[5] = target: T5, OR10G7 (Homo sapiens) (UniProt Q8NGN6)
T5 sequence (whole entry): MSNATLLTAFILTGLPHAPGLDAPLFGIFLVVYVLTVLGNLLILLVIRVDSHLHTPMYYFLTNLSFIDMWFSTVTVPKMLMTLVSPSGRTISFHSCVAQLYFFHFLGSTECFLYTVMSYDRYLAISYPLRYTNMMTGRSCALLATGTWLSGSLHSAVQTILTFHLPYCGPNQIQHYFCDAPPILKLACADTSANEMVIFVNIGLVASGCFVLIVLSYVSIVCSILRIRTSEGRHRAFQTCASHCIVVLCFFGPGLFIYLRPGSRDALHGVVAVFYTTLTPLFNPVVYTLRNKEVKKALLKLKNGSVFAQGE
Summary of the method: as §1

[6] = target: T6, OR10G8 (Homo sapiens) (UniProt Q8NGN5)
T6 sequence (whole entry): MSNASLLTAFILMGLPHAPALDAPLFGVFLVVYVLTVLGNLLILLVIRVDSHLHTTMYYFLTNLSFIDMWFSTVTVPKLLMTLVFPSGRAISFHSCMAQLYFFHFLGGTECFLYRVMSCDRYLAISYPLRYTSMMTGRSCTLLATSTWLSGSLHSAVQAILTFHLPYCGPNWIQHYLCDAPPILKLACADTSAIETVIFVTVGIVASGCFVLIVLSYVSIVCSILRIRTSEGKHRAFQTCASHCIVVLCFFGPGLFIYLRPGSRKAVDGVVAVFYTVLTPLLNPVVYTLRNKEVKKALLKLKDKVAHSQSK
Summary of the method: as §1

[7] = target: T7, OR10G9 (Homo sapiens) (UniProt Q8NGN4)
T7 sequence (whole entry): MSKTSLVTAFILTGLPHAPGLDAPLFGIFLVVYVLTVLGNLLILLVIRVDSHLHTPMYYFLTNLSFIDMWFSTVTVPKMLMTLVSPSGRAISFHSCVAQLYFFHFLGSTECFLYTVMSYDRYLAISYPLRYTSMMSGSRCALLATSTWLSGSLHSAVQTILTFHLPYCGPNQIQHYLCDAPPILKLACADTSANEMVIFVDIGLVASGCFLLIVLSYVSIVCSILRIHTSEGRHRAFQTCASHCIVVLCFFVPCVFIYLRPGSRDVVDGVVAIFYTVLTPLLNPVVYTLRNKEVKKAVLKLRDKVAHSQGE
Summary of the method: as §1

[8] = target: T8, OR10H1 (Homo sapiens) (UniProt Q9Y4A9)
T8 sequence (whole entry): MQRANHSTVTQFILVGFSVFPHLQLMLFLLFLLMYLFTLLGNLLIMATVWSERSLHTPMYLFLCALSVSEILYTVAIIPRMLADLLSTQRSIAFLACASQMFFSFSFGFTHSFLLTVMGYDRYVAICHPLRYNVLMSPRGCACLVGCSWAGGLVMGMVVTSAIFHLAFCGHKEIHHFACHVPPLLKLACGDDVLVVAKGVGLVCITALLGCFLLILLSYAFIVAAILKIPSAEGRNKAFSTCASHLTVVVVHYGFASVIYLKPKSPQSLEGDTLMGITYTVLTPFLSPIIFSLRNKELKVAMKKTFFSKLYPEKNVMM
Summary of the method: as §1

[9] = target: T9, OR10H2 (Homo sapiens) (UniProt O60403)
T9 sequence (whole entry): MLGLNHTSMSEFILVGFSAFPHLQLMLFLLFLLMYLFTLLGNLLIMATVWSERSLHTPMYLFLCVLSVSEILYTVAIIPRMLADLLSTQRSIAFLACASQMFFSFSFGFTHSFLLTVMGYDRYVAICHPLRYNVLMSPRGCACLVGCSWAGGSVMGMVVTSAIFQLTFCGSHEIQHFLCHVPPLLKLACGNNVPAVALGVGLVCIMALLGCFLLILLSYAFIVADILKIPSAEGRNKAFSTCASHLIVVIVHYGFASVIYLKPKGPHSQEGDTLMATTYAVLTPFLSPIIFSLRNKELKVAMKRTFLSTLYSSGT
Summary of the method: as §1

[10] = target: T10, OR10H3 (Homo sapiens) (UniProt O60404)
T10 sequence (whole entry): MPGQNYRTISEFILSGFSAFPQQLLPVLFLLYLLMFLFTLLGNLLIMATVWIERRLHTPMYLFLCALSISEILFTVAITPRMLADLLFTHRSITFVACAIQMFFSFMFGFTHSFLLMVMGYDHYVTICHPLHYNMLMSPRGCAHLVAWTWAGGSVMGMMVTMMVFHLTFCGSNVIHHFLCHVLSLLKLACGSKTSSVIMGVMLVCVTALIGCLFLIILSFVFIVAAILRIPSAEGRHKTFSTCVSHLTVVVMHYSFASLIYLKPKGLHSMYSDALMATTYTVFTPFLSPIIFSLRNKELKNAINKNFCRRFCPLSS
Summary of the method: as §1

Measured: odorant receptor agonist call;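 note: active if original authors judged signal statistically different from baseline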

CCC1OC(=O)C(O)=C1C (stereo not given)
inactive: [1] | [2] | [3] | [4] | [5] | [6] | [7] | [8] | [9] | [10]
